A short description of experiment [1]: Mixed-type of inhibition of SARS coronavirus papain-like protease (1541 to 1855 amino acids) expressed in Escherichia coli BL21 (DE3) using Z-RLRGG-AMC as substrate by Dixon plot analysis. Further details: species or system Severe acute respiratory syndrome-related coronavirus.
A short description of experiment [2]: (§1) Inhibition of SARS coronavirus papain-like protease (1541 to 1855 amino acids) expressed in Escherichia coli BL21 (DE3) using Z-RLRGG-AMC as substrate by fluorogenic assay. Further details: species or system Severe acute respiratory syndrome-related coronavirus. The essentials:
(§2)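 Protease domain construct His-tagged, purified by nickel affinity, ion-exchange and gel filtration, tag removed by TEV. […] AMC release followed continuously at ex 360/em 460 nm. IC50 is the concentration giving 50% activity loss; three repeat experiments, standard deviation.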

For experiment [3], the system named is Severe acute respiratory syndrome-related coronavirus. The experiment is described as §1. A digest of the protocol: as §2

What is called Ki is a dissociation constant, usually derived from enzyme kinetics or from competition with a known ligand. In general, IC50 refers to the concentration that inhibits the measured activity by half.

Molecules are shown by their SMILES.

For the compound `COc1cc([C@@H]2CC(=O)c3c(cc(O)c(C/C=C(\C)CCC=C(C)C)c3O)O2)ccc1O`, in experiment [1], the inhibition constant (Ki) was 7.1 µM. The IC50 in experiment [2] was 13.2 µM. The inhibition result in experiment [3] is “Dose-dependent effect”.

As to `COc1cc([C@H]2Oc3cc(O)c(C/C=C(\C)CCC=C(C)C)c(O)c3C(=O)[C@@H]2O)ccc1O`, the Ki in experiment [1] turned out to be 6.6 µM. Further, in experiment [2], it took 9.5 µM to reach half-maximal inhibition (IC50). The inhibition result in experiment [3] was “Dose-dependent effect”.

Regarding `COc1ccc([C@@H]2CC(=O)c3c(cc(O)c(C/C=C(\C)CCC=C(C)C)c3O)O2)cc1O`, the Ki in experiment [1] was 6.9 µM. Also, half-maximal inhibition in experiment [2] (IC50) was put at 12.7 µM. Besides, in experiment [3], the inhibition entry is “Dose-dependent effect”.

For the compound `COc1cc([C@H]2Oc3cc4c(c(O)c3C(=O)[C@@H]2O)CCC(C)(CCCC(C)(C)O)O4)ccc1O` (some centres undefined), affinity in experiment [1] was put at a Ki of 3.7 µM. Also, the IC50 in experiment [2] came to 5 µM. Also, the inhibition entry in experiment [3] is “Dose-dependent effect”.

As to `COc1cc([C@@H]2CC(=O)c3c(cc(O)c(C/C=C(\C)CCC=C(C)C)c3O)O2)cc(OC)c1O`, the Ki in experiment [1] worked out at 8.4 µM. The compound further displayed an IC50 in experiment [2] of 13.9 µM. In addition, in experiment [3], the inhibition result is “Dose-dependent effect”.

`COc1cc([C@@H]2CC(=O)c3c(cc4c(c3O)CCC(C)(CCCC(C)(C)O)O4)O2)cc(O)c1OC` (some centres undefined): the Ki in experiment [1] turned out to be 5 µM. This compound displayed a half-inhibitory concentration (IC50) in experiment [2] of 11.6 µM. For the same compound, the inhibition entry in experiment [3] was “Dose-dependent effect”.

In turn, `COc1cc([C@@H]2CC(=O)c3c(cc4c(c3O)CCC(C)(CCCC(C)(C)O)O4)O2)cc(OC)c1O` (some centres undefined) showed a Ki in experiment [1] of 13 µM. This compound had an IC50 in experiment [2] of 12.5 µM. Besides, the inhibition result in experiment [3] is “Dose-dependent effect”.

Regarding `COc1ccc([C@H]2Oc3cc(O)c(C/C=C(\C)CCC=C(C)C)c(O)c3C(=O)[C@@H]2O)cc1O`, the Ki in experiment [1] came out at 6.3 µM. The IC50 in experiment [2] is 9.2 µM. Also, in experiment [3], the inhibition entry was “Dose-dependent effect”.

As to `CC(C)(O)CCCC1(C)CCc2c(cc3c(c2O)C(=O)C[C@@H](c2ccc(O)c(O)c2)O3)O1` (some centres undefined), affinity in experiment [1] was put at a Ki of 4.8 µM. This compound also registered an IC50 in experiment [2] of 6.2 µM. Besides, in experiment [3], the inhibition entry was “Dose-dependent effect”.

On to `COc1ccc([C@@H]2CC(=O)c3c(cc4c(c3O)CCC(C)(CCCC(C)(C)O)O4)O2)cc1O` (some centres undefined), for which, in experiment [3], the inhibition result is “Dose-dependent effect”.

For `CC(C)=CCC/C(C)=C/Cc1c(O)cc2c(c1O)C(=O)C[C@@H](c1ccc(O)c(O)c1)O2` [NYMPHAEOL A], in experiment [1], the Ki amounted to 5.1 µM. For the same compound, the IC50 in experiment [2] worked out at 10.4 µM. For the same compound, in experiment [3], the inhibition result was “Dose-dependent effect”.

Take `CC(C)=CCC/C(C)=C/Cc1c(O)cc2c(c1O)C(=O)C[C@@H](c1ccc(O)cc1)O2` [BONANNIONE A]: the Ki in experiment [1] was found to be 7.8 µM. Also, 14.4 µM corresponded to half-maximal inhibition in experiment [2] (IC50). The inhibition entry in experiment [3] was “Dose-dependent effect”.

(Values after ChEMBL document CHEMBL2384961, “Geranylated flavonoids displaying SARS-CoV papain-like protease inhibition from the fruits of Paulownia tomentosa” (Bioorg Med Chem, 2013).)
